# In ChEMBL document CHEMBL3227993, “Studies on 3-substituted 1,2-benzisoxazole derivatives. 6. Syntheses of 3-(sulfamoylmethyl)-1,2-benzisoxazole derivatives and their anticonvulsant activities” (J Med Chem, 1979):
# Active and inactive are the calls of the source. The rule behind the calls is not given here.
# What was measured:
# [1] = Neurotoxicity in po dosed STD-dd mouse assessed as muscle incoordination administered via gavage by rotarod test; assay type: toxicity, organism-based, Muscle tissue; details: in vivo
# How it was run: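 Gavage dosing as a suspension in 5% tragacanth solution, with ten mice per dose level at ≥4 levels. Rotarod test 2 h after dosing used a horizontal rod 2.5 cm in diameter rotating at 11 rpm. Minimal neurotoxicity end point was muscle incoordination, i.e. inability to stay on the rod. NTD50 was calculated by Litchfield–Wilcoxon.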
# [2] = system: Mus musculus; test: Anticonvulsant activity in po dosed STD-dd mouse assessed as protection against hind-limb extensor component of maximal electroshock seizure administered via gavage measured 2 hrs after drug dosing; assay type: functional
# How it was run: (§1)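 Mice dosed by gavage as a suspension in 5% tragacanth solution. Maximal electroshock was given as 60-Hz, 25-mA current for 0.2 s through corneal electrodes, 2 h after dosing. Protection was scored as prevention of hind-limb extension. Preliminary screen used 100 mg/kg. For ED50, groups of ten mice per dose level at ≥4 dose levels, with values calculated by Litchfield–Wilcoxon.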
# [3] = system: Mus musculus; test: Anticonvulsant activity in STD-dd mouse assessed as protection against hind-limb extensor component of maximal electroshock seizure at 100 mg/kg, po administered via gavage measured 2 hrs after drug dosing; assay type: functional, organism-based; design: dose 100 mg/kg; how it was run: as §1
SMILES,TD50 [1] [mg/kg],ED50 [2] [mg/kg],Activity [3]
NS(=O)(=O)Cc1noc2ccc(Br)cc12,60,14,–
CCC1(CC)C(=O)NC(=O)N(C)C1=O [METHARBITAL],87.9,60.8,–
CCNS(=O)(=O)Cc1noc2ccccc12,223,39,–
O=S(=O)(Cc1noc2ccccc12)N1CCOCC1,–,–,inactive
NS(=O)(=O)CCCc1noc2ccccc12,–,39,–
CN1CCN(S(=O)(=O)Cc2noc3ccc(Br)cc23)CC1,87,88,–
Cc1cccc2c(CS(N)(=O)=O)noc12,–,–,inactive
CC(C)NS(=O)(=O)Cc1noc2ccccc12,340,56,–
CNS(=O)(=O)Cc1noc2ccc(F)cc12,168,35,–
CN(C)NS(=O)(=O)Cc1noc2ccccc12,–,–,inactive
CN1CCN(S(=O)(=O)Cc2noc3ccccc23)CC1,–,57,–
CC(C)NS(=O)(=O)Cc1noc2ccc(Br)cc12,93,22,–
COC(=O)c1ccccc1NS(=O)(=O)Cc1noc2ccccc12,–,–,inactive
NS(=O)(=O)Cc1noc2ccccc12 [ZONISAMIDE],–,20,–
NS(=O)(=O)Cc1noc2ccc(F)cc12,–,15,–
CN(C)S(=O)(=O)Cc1noc2ccccc12,–,37,–
NS(=O)(=O)Cc1noc2ccc([N+](=O)[O-])cc12,–,–,inactive
NS(=O)(=O)Cc1noc2ccc(Cl)cc12,52,14,–
CCNS(=O)(=O)Cc1noc2ccc(F)cc12,200,32,–
CCNS(=O)(=O)Cc1noc2ccc(Br)cc12,66,18,–
O=S(=O)(Cc1noc2ccccc12)NCCO,–,–,inactive
CN(C)S(=O)(=O)Cc1noc2ccc(Cl)cc12,250,57,–
CC(C)NS(=O)(=O)Cc1noc2ccc(F)cc12,109,38,–

SMILES,TD50 [1] [mg/kg],ED50 [2] [mg/kg],Activity [3]
O=S(=O)(Cc1noc2ccccc12)N1CCN(Cc2ccccc2)CC1,–,–,inactive
O=S(=O)(Cc1noc2ccccc12)N1CCCCC1,–,–,inactive
CCCNS(=O)(=O)Cc1noc2ccccc12,–,–,inactive
CCNS(=O)(=O)Cc1noc2ccc(Cl)cc12,–,21,–
NNS(=O)(=O)Cc1noc2ccccc12,–,–,inactive
Cc1ccc2onc(CS(N)(=O)=O)c2c1,–,–,inactive
CN1CCN(S(=O)(=O)Cc2noc3ccc(F)cc23)CC1,142,100,–
CN(C)CCCNS(=O)(=O)Cc1noc2ccccc12,–,–,inactive
CC(C)NS(=O)(=O)Cc1noc2ccc(Cl)cc12,–,100,–
O=S(=O)(Cc1noc2ccccc12)NCc1ccccc1,–,–,inactive
CNS(=O)(=O)Cc1noc2ccc(Cl)cc12,60,20,–
CNS(=O)(=O)Cc1noc2ccc(Br)cc12,–,15,–
CN(C)S(=O)(=O)Cc1noc2ccc(F)cc12,350,32,–
NS(=O)(=O)CCc1noc2ccccc12,–,26,–
O=S(=O)(Cc1noc2ccccc12)NO,–,32,–
O=C1NC(=O)C(c2ccccc2)(c2ccccc2)N1 [PHENYTOIN],111,10,–
COc1ccc2onc(CS(N)(=O)=O)c2c1,–,–,inactive
O=S(=O)(Cc1noc2ccccc12)N1CCN(c2ccccc2)CC1,–,–,inactive
CNS(=O)(=O)Cc1noc2ccccc12,–,23,–
NS(=O)(=O)Cc1noc2cc(F)ccc12,–,19,–
CN(C)S(=O)(=O)Cc1noc2ccc(Br)cc12,100,45,–
O=S(=O)(Cc1noc2ccccc12)Nc1ccccc1,–,–,inactive
